Measured values published in ChEMBL document CHEMBL1641444, “Synthesis and evaluation of 6-[1-(2-[(18)F]fluoro-3-pyridyl)-5-methyl-1H-1,2,3-triazol-4-yl]quinoline for positron emission tomography imaging of the metabotropic glutamate receptor type 1 in brain” (Bioorg Med Chem, 2011).
Values belong to the molecule of their own block, whether it stands above or below them.

Assays:
[1] = target: Metabotropic glutamate receptor 1 (Rattus norvegicus) (UniProt P23385); assay: Binding affinity to mGluR1 in Sprague-Dawley rat cerebellum at 0.023 nM after 30 mins by autoradiography; format: tissue-based; conditions: tested as the 18F-labelled form
Summary of the method: (§1)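 Rat brain sections were preincubated 3 × 5 min at room temperature in 50 mM Tris–HCl, pH 7.4, with 1.2 mM MgCl2 and 2 mM CaCl2. They were then incubated 30 min at room temperature in fresh buffer with 0.023 nM [18F]ligand, alone or with MPEP at two levels. Sections were washed 3 × 5 min in cold buffer, rinsed in cold water and dried. Imaging-plate autoradiography followed; regional PSL/mm2 was taken minus 1.5 PSL/mm2 background. Means ± SD, n = 6–8 per group.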

[2] = target: Metabotropic glutamate receptor 1 (Rattus norvegicus) (UniProt P23385); assay: Binding affinity to mGluR1 in Sprague-Dawley rat thalamus at 0.023 nM after 30 mins by autoradiography; format: tissue-based; conditions: tested as the 18F-labelled form; summary of the method: as §1
[3] = target: Metabotropic glutamate receptor 1 (Rattus norvegicus) (UniProt P23385); assay: Binding affinity to mGluR1 in Sprague-Dawley rat hippocampus at 0.023 nM after 30 mins by autoradiography; format: tissue-based; conditions: tested as the 18F-labelled form; summary of the method: as §1
[4] = target: Metabotropic glutamate receptor 1 (Rattus norvegicus) (UniProt P23385); assay: Binding affinity to mGluR1 in Sprague-Dawley rat olfactory bulb at 0.023 nM after 30 mins by autoradiography; conditions: tested as the 18F-labelled form; summary of the method: as §1
[5] = target: Metabotropic glutamate receptor 1 (Rattus norvegicus) (UniProt P23385); assay: Binding affinity to mGluR1 in Sprague-Dawley rat striatum at 0.023 nM after 30 mins by autoradiography; conditions: tested as the 18F-labelled form; summary of the method: as §1
[6] = target: Metabotropic glutamate receptor 1 (Rattus norvegicus) (UniProt P23385); assay: Binding affinity to mGluR1 in Sprague-Dawley rat cerebral cortex at 0.023 nM after 30 mins by autoradiography; format: tissue-based; conditions: tested as the 18F-labelled form; summary of the method: as §1
[7] = target: Metabotropic glutamate receptor 1 (Rattus norvegicus) (UniProt P23385); assay: Binding affinity to mGluR1 in Sprague-Dawley rat pons-medulla at 0.023 nM after 30 mins by autoradiography; conditions: tested as the 18F-labelled form; summary of the method: as §1
[8] = target: Metabotropic glutamate receptor 1 (Rattus norvegicus) (UniProt P23385); assay: Binding affinity to mGluR1 in Sprague-Dawley rat whole brain assessed as reduction of total radioactivity at 0.023 nM after 30 mins by autoradiography in presence of mGluRl antagonist FPTQ; parameters: scale not given: the % may be the effect or the level left
[9] = target: Metabotropic glutamate receptor 1 (Rattus norvegicus) (UniProt P23385); assay: Binding affinity to mGluR1 in Sprague-Dawley rat whole brain at 0.023 nM after 30 mins by autoradiography in presence of mGluRl antagonist JNJ-16259685
Summary of the method: (§2)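 Sections were incubated as for the regional assay: 0.023 nM [18F]ligand, 30 min at room temperature, in 50 mM Tris–HCl pH 7.4 with MgCl2 and CaCl2, after 3 × 5 min preincubation. Unlabeled ligand or JNJ-16259685 was co-incubated to define specific binding. Sections were washed cold and exposed to imaging plates. ROIs covered the whole brain; values are PSL/mm2 minus background. n = 6–8.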

[10] = target: Metabotropic glutamate receptor 1 (Rattus norvegicus) (UniProt P23385); assay: Binding affinity to mGluR1 in Sprague-Dawley rat whole brain at 0.023 nM after 30 mins by autoradiography in presence of mGluRl antagonist FPTQ; summary of the method: as §2
[11] = target: Metabotropic glutamate receptor 1 (Rattus norvegicus) (UniProt P23385); assay: Binding affinity to mGluR1 in Sprague-Dawley rat cerebellum at 0.023 nM after 30 mins by autoradiography in presence of 1 uM of mGluR5 antagonist MPEP; format: tissue-based; conditions: tested as the 18F-labelled form; summary of the method: as §1
[12] = target: Metabotropic glutamate receptor 1 (Rattus norvegicus) (UniProt P23385); assay: Binding affinity to mGluR1 in Sprague-Dawley rat thalamus at 0.023 nM after 30 mins by autoradiography in presence of 1 uM of mGluR5 antagonist MPEP; format: tissue-based; conditions: tested as the 18F-labelled form; summary of the method: as §1
[13] = target: Metabotropic glutamate receptor 1 (Rattus norvegicus) (UniProt P23385); assay: Binding affinity to mGluR1 in Sprague-Dawley rat hippocampus at 0.023 nM after 30 mins by autoradiography in presence of 1 uM of mGluR5 antagonist MPEP; format: tissue-based; conditions: tested as the 18F-labelled form; summary of the method: as §1
[14] = target: Metabotropic glutamate receptor 1 (Rattus norvegicus) (UniProt P23385); assay: Binding affinity to mGluR1 in Sprague-Dawley rat olfactory bulb at 0.023 nM after 30 mins by autoradiography in presence of 1 uM of mGluR5 antagonist MPEP; conditions: tested as the 18F-labelled form; summary of the method: as §1
[15] = target: Metabotropic glutamate receptor 1 (Rattus norvegicus) (UniProt P23385); assay: Binding affinity to mGluR1 in Sprague-Dawley rat striatum at 0.023 nM after 30 mins by autoradiography in presence of 1 uM of mGluR5 antagonist MPEP; format: tissue-based; conditions: tested as the 18F-labelled form; summary of the method: as §1
[16] = target: Metabotropic glutamate receptor 1 (Rattus norvegicus) (UniProt P23385); assay: Binding affinity to mGluR1 in Sprague-Dawley rat cerebral cortex at 0.023 nM after 30 mins by autoradiography in presence of 1 uM of mGluR5 antagonist MPEP; format: tissue-based; conditions: tested as the 18F-labelled form; summary of the method: as §1
[17] = target: Metabotropic glutamate receptor 1 (Rattus norvegicus) (UniProt P23385); assay: Binding affinity to mGluR1 in Sprague-Dawley rat pons-medulla at 0.023 nM after 30 mins by autoradiography in presence of 1 uM of mGluR5 antagonist MPEP; conditions: tested as the 18F-labelled form; summary of the method: as §1
[18] = target: Metabotropic glutamate receptor 1 (Rattus norvegicus) (UniProt P23385); assay: Binding affinity to mGluR1 in Sprague-Dawley rat cerebellum at 0.023 nM after 30 mins by autoradiography in presence of 10 uM of mGluR5 antagonist MPEP; format: tissue-based; conditions: tested as the 18F-labelled form; summary of the method: as §1
[19] = target: Metabotropic glutamate receptor 1 (Rattus norvegicus) (UniProt P23385); assay: Binding affinity to mGluR1 in Sprague-Dawley rat thalamus at 0.023 nM after 30 mins by autoradiography in presence of 10 uM of mGluR5 antagonist MPEP; conditions: tested as the 18F-labelled form; summary of the method: as §1
[20] = target: Metabotropic glutamate receptor 1 (Rattus norvegicus) (UniProt P23385); assay: Binding affinity to mGluR1 in Sprague-Dawley rat hippocampus at 0.023 nM after 30 mins by autoradiography in presence of 10 uM of mGluR5 antagonist MPEP; format: tissue-based; conditions: tested as the 18F-labelled form; summary of the method: as §1
[21] = target: Metabotropic glutamate receptor 1 (Rattus norvegicus) (UniProt P23385); assay: Binding affinity to mGluR1 in Sprague-Dawley rat olfactory bulb at 0.023 nM after 30 mins by autoradiography in presence of 10 uM of mGluR5 antagonist MPEP; conditions: tested as the 18F-labelled form; summary of the method: as §1
[22] = target: Metabotropic glutamate receptor 1 (Rattus norvegicus) (UniProt P23385); assay: Binding affinity to mGluR1 in Sprague-Dawley rat striatum at 0.023 nM after 30 mins by autoradiography in presence of 10 uM of mGluR5 antagonist MPEP; format: tissue-based; conditions: tested as the 18F-labelled form; summary of the method: as §1
[23] = target: Metabotropic glutamate receptor 1 (Rattus norvegicus) (UniProt P23385); assay: Binding affinity to mGluR1 in Sprague-Dawley rat cerebral cortex at 0.023 nM after 30 mins by autoradiography in presence of 10 uM of mGluR5 antagonist MPEP; format: tissue-based; conditions: tested as the 18F-labelled form; summary of the method: as §1
[24] = target: Metabotropic glutamate receptor 1 (Rattus norvegicus) (UniProt P23385); assay: Binding affinity to mGluR1 in Sprague-Dawley rat pons-medulla at 0.023 nM after 30 mins by autoradiography in presence of 10 uM of mGluR5 antagonist MPEP; conditions: tested as the 18F-labelled form; summary of the method: as §1
[25] = target: Metabotropic glutamate receptor 1 (Rattus norvegicus) (UniProt P23385); assay: Binding affinity to mGluR1 in Sprague-Dawley rat brain assessed as decrease of total binding at 0.023 nM after 30 mins by autoradiography in presence of 10 uM of mGluR5 antagonist MPEP; format: tissue-based; parameters: scale not given: the % may be the effect or the level left; summary of the method: as §1
[26] = target: T1, Metabotropic glutamate receptor 1 (Homo sapiens, UniProt Q13255); assay: Binding affinity to human mGluR1
[27] = target: Metabotropic glutamate receptor 1 (Mus musculus, UniProt P97772); assay: Binding affinity to mouse mGluR1
[28] = target: T1, Metabotropic glutamate receptor 1; assay: Binding affinity to mGluR1

T1 sequence (Q13255 whole entry): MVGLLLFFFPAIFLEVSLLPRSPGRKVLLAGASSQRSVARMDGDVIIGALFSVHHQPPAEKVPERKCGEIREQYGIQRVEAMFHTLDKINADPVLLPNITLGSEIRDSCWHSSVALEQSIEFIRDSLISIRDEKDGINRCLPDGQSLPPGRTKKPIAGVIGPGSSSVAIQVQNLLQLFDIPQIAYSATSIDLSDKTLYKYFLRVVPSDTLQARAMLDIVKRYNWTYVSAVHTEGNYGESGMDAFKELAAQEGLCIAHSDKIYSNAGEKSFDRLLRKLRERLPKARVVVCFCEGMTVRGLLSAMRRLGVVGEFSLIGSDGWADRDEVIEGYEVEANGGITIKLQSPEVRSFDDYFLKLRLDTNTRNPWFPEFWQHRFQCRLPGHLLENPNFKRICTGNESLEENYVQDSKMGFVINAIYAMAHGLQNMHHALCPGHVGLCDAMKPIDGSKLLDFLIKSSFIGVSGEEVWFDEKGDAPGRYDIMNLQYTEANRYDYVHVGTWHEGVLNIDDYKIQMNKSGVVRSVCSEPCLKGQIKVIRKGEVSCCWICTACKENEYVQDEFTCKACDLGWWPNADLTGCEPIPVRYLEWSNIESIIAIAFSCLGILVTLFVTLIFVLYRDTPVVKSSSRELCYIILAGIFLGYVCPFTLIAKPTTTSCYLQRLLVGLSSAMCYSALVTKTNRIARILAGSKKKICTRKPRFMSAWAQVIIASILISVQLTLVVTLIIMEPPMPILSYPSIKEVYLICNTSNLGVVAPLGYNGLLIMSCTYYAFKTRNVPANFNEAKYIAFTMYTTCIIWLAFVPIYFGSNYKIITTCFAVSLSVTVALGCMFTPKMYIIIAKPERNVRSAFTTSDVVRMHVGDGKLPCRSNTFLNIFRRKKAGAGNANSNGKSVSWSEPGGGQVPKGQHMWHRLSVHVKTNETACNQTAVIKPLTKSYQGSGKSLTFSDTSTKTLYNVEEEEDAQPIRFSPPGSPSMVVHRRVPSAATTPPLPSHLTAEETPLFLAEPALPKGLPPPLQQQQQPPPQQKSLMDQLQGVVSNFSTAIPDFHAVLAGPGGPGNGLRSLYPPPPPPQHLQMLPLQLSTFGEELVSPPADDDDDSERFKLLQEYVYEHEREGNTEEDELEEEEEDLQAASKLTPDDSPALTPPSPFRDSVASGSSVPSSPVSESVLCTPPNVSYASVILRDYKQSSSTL
Metabotropic glutamate receptor 1 (Rattus norvegicus), sequence (P23385 19-1199 limits assumed): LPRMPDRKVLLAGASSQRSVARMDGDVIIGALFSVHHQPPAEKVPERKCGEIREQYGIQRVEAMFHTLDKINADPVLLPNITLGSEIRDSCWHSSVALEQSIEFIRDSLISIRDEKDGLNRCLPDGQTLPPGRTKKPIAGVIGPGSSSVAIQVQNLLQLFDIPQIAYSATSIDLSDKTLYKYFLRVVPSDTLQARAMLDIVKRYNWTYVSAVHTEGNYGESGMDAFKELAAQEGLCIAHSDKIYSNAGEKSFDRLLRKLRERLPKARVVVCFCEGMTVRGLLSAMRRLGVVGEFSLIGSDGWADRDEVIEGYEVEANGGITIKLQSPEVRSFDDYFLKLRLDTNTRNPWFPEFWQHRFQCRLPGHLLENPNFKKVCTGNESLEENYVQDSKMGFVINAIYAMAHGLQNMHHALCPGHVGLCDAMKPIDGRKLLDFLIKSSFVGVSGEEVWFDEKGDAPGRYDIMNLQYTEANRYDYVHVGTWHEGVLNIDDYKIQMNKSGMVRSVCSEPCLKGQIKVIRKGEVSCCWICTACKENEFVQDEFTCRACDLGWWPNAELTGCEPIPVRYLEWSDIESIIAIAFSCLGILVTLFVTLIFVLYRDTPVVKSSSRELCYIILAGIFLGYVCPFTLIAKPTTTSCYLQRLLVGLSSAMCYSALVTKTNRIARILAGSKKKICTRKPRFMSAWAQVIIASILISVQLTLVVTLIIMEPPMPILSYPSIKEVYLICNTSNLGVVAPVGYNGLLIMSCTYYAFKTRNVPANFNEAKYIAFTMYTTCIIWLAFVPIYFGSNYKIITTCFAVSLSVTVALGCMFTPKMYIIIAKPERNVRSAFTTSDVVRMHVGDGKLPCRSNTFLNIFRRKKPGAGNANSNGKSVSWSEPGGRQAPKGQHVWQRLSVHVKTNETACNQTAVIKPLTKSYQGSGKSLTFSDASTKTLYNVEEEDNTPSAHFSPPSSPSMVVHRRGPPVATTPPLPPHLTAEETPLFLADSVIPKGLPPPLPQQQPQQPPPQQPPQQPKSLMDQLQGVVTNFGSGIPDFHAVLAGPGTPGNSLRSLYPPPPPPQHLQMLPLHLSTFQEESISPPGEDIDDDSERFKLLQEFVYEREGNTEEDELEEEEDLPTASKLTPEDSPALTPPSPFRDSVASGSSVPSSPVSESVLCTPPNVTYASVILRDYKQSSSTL
Metabotropic glutamate receptor 1 (Mus musculus, UniProt P97772), sequence (P97772 whole entry): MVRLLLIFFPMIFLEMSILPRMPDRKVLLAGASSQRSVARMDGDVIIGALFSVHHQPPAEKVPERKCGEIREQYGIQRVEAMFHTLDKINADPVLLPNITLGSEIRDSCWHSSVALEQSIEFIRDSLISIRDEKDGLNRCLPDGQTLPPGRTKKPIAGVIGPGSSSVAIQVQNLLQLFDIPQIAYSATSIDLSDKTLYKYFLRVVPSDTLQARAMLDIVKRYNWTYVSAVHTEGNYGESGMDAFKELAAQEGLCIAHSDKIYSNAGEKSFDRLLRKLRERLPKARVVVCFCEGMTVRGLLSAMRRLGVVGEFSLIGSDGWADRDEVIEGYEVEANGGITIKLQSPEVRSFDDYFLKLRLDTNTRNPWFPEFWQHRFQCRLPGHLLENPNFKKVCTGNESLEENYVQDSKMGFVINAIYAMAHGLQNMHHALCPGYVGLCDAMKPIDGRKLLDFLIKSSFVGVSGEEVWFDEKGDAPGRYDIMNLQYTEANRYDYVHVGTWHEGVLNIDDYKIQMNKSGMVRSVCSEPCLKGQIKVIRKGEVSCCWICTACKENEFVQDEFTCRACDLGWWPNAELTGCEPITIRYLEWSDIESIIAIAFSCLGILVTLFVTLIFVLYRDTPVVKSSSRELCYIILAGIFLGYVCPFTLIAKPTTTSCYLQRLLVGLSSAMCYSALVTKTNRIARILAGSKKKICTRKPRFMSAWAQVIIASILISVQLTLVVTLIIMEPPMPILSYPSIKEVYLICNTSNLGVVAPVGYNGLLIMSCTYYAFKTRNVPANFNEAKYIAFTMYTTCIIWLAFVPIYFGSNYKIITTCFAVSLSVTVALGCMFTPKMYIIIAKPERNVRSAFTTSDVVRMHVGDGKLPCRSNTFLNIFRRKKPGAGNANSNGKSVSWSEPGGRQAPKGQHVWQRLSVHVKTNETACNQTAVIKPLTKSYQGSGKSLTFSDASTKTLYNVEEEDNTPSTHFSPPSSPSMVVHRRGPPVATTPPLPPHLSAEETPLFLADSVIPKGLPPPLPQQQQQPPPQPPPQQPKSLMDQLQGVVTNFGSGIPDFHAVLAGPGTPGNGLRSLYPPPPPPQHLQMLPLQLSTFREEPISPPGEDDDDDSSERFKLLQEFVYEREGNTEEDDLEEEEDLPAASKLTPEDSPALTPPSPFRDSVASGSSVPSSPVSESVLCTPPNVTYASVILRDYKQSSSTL

Activity [1]: 409 PSL/mm2
Activity [2]: 189 PSL/mm2
Activity [3]: 112 PSL/mm2
Activity [4]: 88.7 PSL/mm2
Activity [5]: 70.7 PSL/mm2
Activity [6]: 28.2 PSL/mm2
Activity [7]: 17.5 PSL/mm2
Activity [8]: < 3%
Activity [9]: 0.5 PSL/mm2
Activity [10]: 0.6 PSL/mm2
Activity [11]: 398 PSL/mm2
Activity [12]: 169 PSL/mm2
Activity [13]: 97.4 PSL/mm2
Activity [14]: 76 PSL/mm2
Activity [15]: 61.7 PSL/mm2
Activity [16]: 23.6 PSL/mm2
Activity [17]: 15.2 PSL/mm2
Activity [18]: 285 PSL/mm2
Activity [19]: 116 PSL/mm2
Activity [20]: 69.4 PSL/mm2
Activity [21]: 49 PSL/mm2
Activity [22]: 40.1 PSL/mm2
Activity [23]: 15.7 PSL/mm2
Activity [24]: 9.5 PSL/mm2
Activity [25]: 30%
IC50 [26]: 3.6 nM
IC50 [27]: 1.4 nM
SMILES: Cc1c(-c2ccc3ncccc3c2)nnn1-c1cccnc1F

Ki [28]: 0.87 nM
SMILES: CCc1cc2cc(C(=O)[C@H]3CC[C@@H](OC)CC3)ccc2nc1[11CH3]

Further lines, the molecule ahead of its results:

SMILES: CCCN1Cc2cc(-c3nnn(-c4cccnc4[18F])c3C)ccc2C1=O
Ki [28]: 0.4 nM

SMILES: CO[C@H]1CC[C@@H](C(=O)c2ccc3nc4c(cc3c2)CCCO4)CC1
Ki [28]: 0.34 nM

SMILES: COCCN([11CH3])Cc1ccc2nc3sc(C(=O)N(C)C4CCCCC4)cn3c2c1
Ki [28]: 4.8 nM
